{"source": "paper PMC5362268", "about": "(Cell, 2017)", "key": {"[1]": {"system": "RALA-GTP in BJeLR cells", "assay": "RALA activation assay", "assay_type": "cell-based, human", "how_it_was_run": "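BJeLR cells seeded 16 h before use in DMEM with 2% FBS, then given medium with test compound (from 10 mM DMSO stock) for 6 h. Cells washed twice with ice-cold 25 mM Tris, 100 mM NaCl, 1 mM TCEP, 5 mM MgCl2, 0.1% Tween-20 with protease inhibitor. RALA-GTP pulled down on beads, eluted in SDS buffer and blotted.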"}, "[2]": {"system": "HT-1080 cells (NRAS^Q61K)", "assay": "Lethality with PI3K and BRAF overexpression", "assay_type": "cell-based, human", "conditions": "24 h, 6-well format", "how_it_was_run": "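HT-1080 cells were retrovirally transduced using Phoenix-AMPHO supernatant, 0.45 µm filtered and added twice 4 h apart. After 48 h they were re-seeded under puromycin (2 μg/mL) for 6 d, and expression was checked by qPCR. Cells at 100,000/well in 6-well plates were treated 24 h, trypsinized, and viability read by Trypan blue exclusion (Vi-Cell).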"}, "[3]": {"system": "CRAF-bound RAS in BJeLR cells", "assay": "Cell-based RAS pulldown", "set-up": "species or system human", "how_it_was_run": "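BJeLR cells seeded 16 h before use in DMEM with 10% FBS. Medium then replaced with serum-free medium containing the test compound or a reference inhibitor (from 10 mM DMSO stocks), 24 h. c-RAF bound to RAS proteins was determined by pulldown.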"}, "[4]": {"system": "DLD-1 cells", "assay": "Pan-RAS siRNA knockdown and viability", "assay_type": "cell-based, human", "conditions": "24 h", "how_it_was_run": "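DLD-1 cells reverse-transfected in 6-well plates with siRNA pools against HRAS, KRAS and NRAS, or a non-targeting pool. Cells then re-suspended in serum-free RPMI and seeded at 10,000 cells/well in 384-well plates overnight. Dilution series added from 10× stocks in serum-free Opti-mem; 24 h incubation; viability by CellTiter-Glo.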"}, "[5]": {"target": "GDP complex of KRAS^G12D (Homo sapiens, UniProt P01116, G12D)", "assay": "MST, GDP-bound KRAS^G12D", "assay_type": "binding", "conditions": "compared with GppNHp-bound KRAS^G12D"}, "[6]": {"target": "HRAS^wt (Homo sapiens, UniProt P01112)", "sequence (P01112 whole entry)": "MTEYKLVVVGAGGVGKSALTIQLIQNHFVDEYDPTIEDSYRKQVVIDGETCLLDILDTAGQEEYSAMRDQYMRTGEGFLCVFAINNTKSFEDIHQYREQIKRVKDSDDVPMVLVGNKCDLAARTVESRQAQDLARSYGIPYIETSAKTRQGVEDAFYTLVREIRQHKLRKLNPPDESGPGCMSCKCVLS", "assay": "MST with RAS GTPases", "assay_type": "binding", "conditions": "selectivity panel, GppNHp-loaded"}, "[7]": {"system": "wild-type mice", "assay": "Toxicity and body weight in wild-type mice", "assay_type": "in vivo, mouse", "conditions": "individual mice"}, "[8]": {"system": "BRAF^V600E-CAAX-expressing MEF cells", "assay": "Viability assay in mouse embryo fibroblasts", "assay_type": "cell-based"}, "[9]": {"assay": "Microsomal stability assay", "assay_type": "in vitro ADME", "conditions": "mouse, over 120 minutes", "how_it_was_run": "(§1)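 Liver microsomes incubated in 100 mM phosphate buffer, pH 7.4, supplemented with an NADPH-regenerating system (solutions A and B).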"}, "[10]": {"target": "KRAS^G12D I36N (Homo sapiens, UniProt P01116, G12D/I36N)", "assay": "MST, I36N point mutant", "assay_type": "binding", "conditions": "compared with KRAS^G12D"}, "[11]": {"target": "KRAS^G12D D38A (Homo sapiens, UniProt P01116, D38A/G12D)", "assay": "MST, D38A point mutant", "assay_type": "binding", "conditions": "compared with KRAS^G12D"}, "[12]": {"system": "pERK and pAKT in BRAF-CAAX-containing MEFs", "assay": "Western blots of mouse embryo fibroblasts", "assay_type": "cell-based", "conditions": "compared with Kras MEFs", "how_it_was_run": "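MEFs seeded at 0.25 million/well in DMEM with Glutamax, 10% heat-inactivated FBS and P/S. Serum-starved 24 h, then given test compound in serum-free medium; EGF 10 ng/ml for 15 min where indicated. Band intensities background-subtracted; pERK and pAKT expressed as (phospho/tubulin)/(total/tubulin) and normalised to DMSO.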"}, "[13]": {"system": "Kras^lox/lox, Hras^−/−, Nras^−/− RERTn^ert/ert MEFs", "assay": "MEF cell number after treatment", "assay_type": "cell-based, mouse", "conditions": "6-well, 24 h treatment", "how_it_was_run": "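6-well format: 200,000 cells/well seeded 16 h beforehand. Medium replaced with medium containing test compound (from 10 mM DMSO stocks) at indicated concentrations. After 24 h, cells trypsinized and counted by Trypan Blue exclusion (Vi-Cell).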"}, "[14]": {"assay": "KC mouse weights on study", "assay_type": "in vivo", "conditions": "individual mice"}, "[15]": {"assay": "Microsomal stability assay", "assay_type": "in vitro ADME", "conditions": "human, over 120 minutes", "how_it_was_run": "as §1"}, "[16]": {"system": "pERK and pAKT in BJeLR (HRAS^V12) cells", "assay": "Western blots of RAS signaling", "assay_type": "cell-based, human", "how_it_was_run": "(§2)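 Cells seeded 16 h before use in DMEM with 10% or 2% FBS plus P/S. Compound added in serum-free DMEM or DMEM 2% FBS for the indicated times. Lysis in HEPES pH 7.4 buffer with phosphatase and protease inhibitors; SDS-PAGE, PVDF transfer, Li-COR blocking, primary antibodies (1:1000) overnight at 4 °C.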"}, "[17]": {"system": "pERK and pAKT in HT-1080 cells (NRAS^Q61K)", "assay": "Western blots of RAS signaling", "assay_type": "cell-based, human", "how_it_was_run": "as §2"}, "[18]": {"system": "MDA-MB-231 cell line (KRAS^G13D)", "assay": "Multicellular tumor spheroids", "assay_type": "cell-based, human", "conditions": "low-adherence plates, 72 h"}}, "note": "Values joined by “and” are separate entries in the source; they are usually repeats but may differ in a detail not shown here. Identical values can stand only once.", "data": [{"smiles": "NC1(C(=O)NCCCn2cc(-c3ccc(OC(F)(F)F)cc3)c3cc(CN4CCN(Cc5c(Cl)cccc5Cl)CC4)ccc32)CCNCC1", "note": "[compound 3144, 4-amino-N-(3-(5-((4-(2,6-dichlorobenzyl)piperazin-1-yl)methyl)-3-(4-(trifluoromethoxy)phenyl)-1H-indol-1-yl)propyl)piperidine-4-carboxamide]", "values": [{"measurement": "RALA-GTP", "setting": "[1]", "result": "decreased"}, {"measurement": "lethality upon overexpression of activated alleles of PI3K and/or BRAF", "setting": "[2]", "result": "reduced"}, {"measurement": "CRAF-bound RAS", "setting": "[3]", "result": "decreased"}, {"measurement": "concentration up to which cells were resistant", "setting": "[4]; DLD-1 (KRAS^G13D), high cell density, no RAS knockdown", "result": "> 20", "unit": "µM"}, {"measurement": "effect of combined HRAS, NRAS and KRAS knockdown on compound lethality", "setting": "[4]; si-panRAS vs non-targeting siRNA, CellTiter-Glo", "result": "sensitization"}, {"measurement": "affinity for the GDP complex", "setting": "[5]", "result": "reduced affinity"}, {"measurement": "binding by MST", "setting": "[6]", "result": "detected binding"}, {"measurement": "WT mouse weights", "setting": "[7]; day 1 on study", "result": "21.36 and 20.39 and 22.08 and 23.6 and 25"}, {"measurement": "WT mouse weights", "setting": "[7]; day 2 on study", "result": "20 and 18.8 and 20.6 and 22.7 and 23.38"}, {"measurement": "WT mouse weights", "setting": "[7]; day 3 on study", "result": "20 and 18.4 and 20.1 and 21.87 and 22.16"}, {"measurement": "WT mouse weights", "setting": "[7]; day 4 on study", "result": "20.77 and 17.4 and 19 and 21.08 and 23"}, {"measurement": "WT mouse weights", "setting": "[7]; day 5 on study", "result": "20.78 and 17.27 and 18.6 and 21.4 and 22.18"}, {"measurement": "concentrations showing lethality", "setting": "[8]; BRAF^V600E-CAAX-expressing MEFs", "result": "≥ 20", "unit": "µM"}, {"measurement": "sensitivity after Kras excision and BRAF^V600E-CAAX introduction", "setting": "[8]; compared with Kras^lox/lox MEFs", "result": "resistance"}, {"measurement": "stability in liver microsomes", "setting": "[9]", "result": "relatively stable"}, {"measurement": "binding affinity to I36N mutant", "setting": "[10]", "result": "reduced binding affinity"}, {"measurement": "binding affinity to D38A mutant", "setting": "[11]", "result": "reduced binding affinity"}, {"measurement": "pERK and pAKT abundance", "setting": "[12]", "result": "more resistant"}, {"measurement": "concentrations not reducing the number of MEFs below the starting number", "setting": "[13]", "result": "below 3 μM"}, {"measurement": "KC mouse weights", "setting": "[14]; day 1 on study", "result": "33 and 30.5 and 30.7 and 33.5 and 35.8"}, {"measurement": "KC mouse weights", "setting": "[14]; day 2 on study", "result": "32.2 and 28.1 and 27.8 and 33.5 and 34.5"}, {"measurement": "KC mouse weights", "setting": "[14]; day 3 on study", "result": "29.9 and 24.84 and 32 and 26.86"}, {"measurement": "KC mouse weights", "setting": "[14]; day 4 on study", "result": "28.8 and 23.6 and 30.5"}, {"measurement": "KC mouse weights", "setting": "[14]; day 5 on study", "result": "28.5 and 30.2"}, {"measurement": "stability in liver microsomes", "setting": "[15]", "result": "relatively stable"}, {"measurement": "EGF-induced pAKT and pERK abundance", "setting": "[16]", "result": "suppressed to a degree"}, {"measurement": "pERK and pAKT abundance", "setting": "[16]", "result": "somewhat decreased"}, {"measurement": "pERK and pAKT abundance", "setting": "[17]", "result": "somewhat decreased"}, {"measurement": "EGF-induced pAKT and pERK abundance", "setting": "[17]; 10 ng/mL EGF 15 min", "result": "suppressed to a degree"}, {"measurement": "spheroid size", "setting": "[18]", "result": "decreased in size in a dose-dependent manner"}]}]}
